Measurements reported in ChEMBL document CHEMBL4304771, “Design, synthesis and biological activity of N-(2-phenoxy)ethyl imidazo[1,2-a]pyridine-3-carboxamides as new antitubercular agents” (Eur J Med Chem, 2019).
Converted amounts (≈) assume the structure as drawn.

Tests used:
[1] = system: Mycobacterium tuberculosis; experiment: Antitubercular activity against multidrug resistant Mycobacterium tuberculosis isolate 9160 assessed as parasite growth inhibition measured after 7 days incubation by microplate alamar blue assay; format: functional; settings: isolate 9160, 168 h
How it was run: (§1)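 Strains grown to late log phase in 7H9 with 0.2% glycerol, 0.05% Tween 80 and 10% ADC. Cells washed, resuspended in PBS, filtered (8 µm) and frozen at -80 °C. Two-fold compound dilutions, 2 × 10⁵ CFU per well, 37 °C for 7 days. Tween 80 and Alamar blue then added for 16-24 h; fluorescence read at ex 530/em 590 nm. MIC = lowest concentration giving ≥90% fluorescence reduction versus mean of bacterium-only controls.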

[2] = system: Mycobacterium tuberculosis; experiment: Antitubercular activity against multidrug resistant Mycobacterium tuberculosis isolate 11168 assessed as parasite growth inhibition measured after 7 days incubation by microplate alamar blue assay; format: functional; settings: isolate 11168, 168 h; how it was run: as §1

| Compound | MIC [1] | MIC [2] |
| --- | --- | --- |
| CCc1nc2ccc(Br)cn2c1C(=O)NCCOc1ccc(Br)cc1 | 0.449 µg/mL (≈ 0.961 µM) | 0.125 µg/mL (≈ 0.268 µM) |
| CCc1nc2ccc(Br)cn2c1C(=O)NCCOc1ccc(N2CCCCC2)cc1 | < 0.016 µg/mL | < 0.016 µg/mL |
| CCc1nc2ccc(Br)cn2c1C(=O)NCCOc1ccc(N2CCC(C(F)(F)F)CC2)cc1 | 0.13 µg/mL (≈ 0.241 µM) | < 0.016 µg/mL |
| CCc1nc2ccc(Cl)cn2c1C(=O)NCCOc1ccc(N2CCN(c3ccc(F)cc3)CC2)cc1 | 0.016 µg/mL (≈ 0.0306 µM) | < 0.016 µg/mL |
| O=c1nc(N2CCN(CC3CCCCC3)CC2)sc2c([N+](=O)[O-])cc(C(F)(F)F)cc12 [MACOZINONE] | 0.232 µg/mL (≈ 0.508 µM) | 0.116 µg/mL (≈ 0.254 µM) |
| COc1ccc2nc(C)c(C(=O)NCCOc3ccc(Br)cc3)n2c1 | 0.5 µg/mL (≈ 1.24 µM) | 0.125 µg/mL (≈ 0.309 µM) |
| CCc1nc2ccc(C)cn2c1C(=O)NCCOc1ccc(N2CC3CCCCC3C2)cc1 (stereo unspecified) | 0.024 µg/mL (≈ 0.0537 µM) | < 0.016 µg/mL |
| CCc1nc2ccc(Br)cn2c1C(=O)NCCOc1ccc(N2CC3CCCCC3C2)cc1 (stereo unspecified) | 0.032 µg/mL (≈ 0.0626 µM) | < 0.016 µg/mL |
| CCc1nc2ccc(C)cn2c1C(=O)NCCOc1ccc(OC)cc1 | 0.394 µg/mL (≈ 1.11 µM) | < 0.016 µg/mL |
| CO[C@H]1/C=C/O[C@@]2(C)Oc3c(C)c(O)c4c(O)c(c(/C=N/N5CCN(C)CC5)c(O)c4c3C2=O)NC(=O)/C(C)=C\C=C\[C@H](C)[C@H](O)[C@@H](C)[C@@H](O)[C@@H](C)[C@H](OC(C)=O)[C@@H]1C [RIFAMPIN] | 38.6 µg/mL (≈ 47 µM) | 36.9 µg/mL (≈ 44.8 µM) |
| COc1ccc2nc(C)c(C(=O)NCCOc3ccc(N4CCC(C(F)(F)F)CC4)cc3)n2c1 | 0.111 µg/mL (≈ 0.233 µM) | < 0.016 µg/mL |
| CCc1nc2ccc(Cl)cn2c1C(=O)NCCOc1ccc(N(C)C)cc1 | 0.225 µg/mL (≈ 0.582 µM) | < 0.016 µg/mL |
| CCc1nc2ccc(Cl)cn2c1C(=O)NCCOc1ccc(Br)cc1 | 0.311 µg/mL (≈ 0.736 µM) | 0.063 µg/mL (≈ 0.149 µM) |
| CCc1nc2ccc(Cl)cn2c1C(=O)NCCOc1ccc(Cl)cc1 | 1 µg/mL (≈ 2.64 µM) | 0.25 µg/mL (≈ 0.661 µM) |
| NNC(=O)c1ccncc1 [ISONIAZID] | > 40 µg/mL | > 40 µg/mL |
| CCc1nc2ccc(Cl)cn2c1C(=O)NCc1ccc(N2CCC(c3ccc(OC(F)(F)F)cc3)CC2)cc1 [TELACEBEC] | 0.057 µg/mL (≈ 0.102 µM) | < 0.016 µg/mL |
| COc1ccc(OCCNC(=O)c2c(C3CC3)nc3ccc(C)cn23)cc1 | 0.429 µg/mL (≈ 1.17 µM) | < 0.016 µg/mL |
| COc1ccc2nc(C)c(C(=O)NCCOc3ccc(N4CC5CCCCC5C4)cc3)n2c1 (stereo unspecified) | < 0.016 µg/mL | < 0.016 µg/mL |
